Data set [1] has as its target T1, Cyclin-dependent kinase 5/CDK5 activator 1 (Homo sapiens) (UniProt Q00535+Q15078). The experiment in a line: Inhibition of recombinant human CDK5/p25 expressed in bacteria assessed as residual activity at 10 uM using histone H1 as substrate in presence of [gamma-33P]ATP relative to control. The method in brief: (§1)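 Human recombinant CDK5/p25 (bacterially expressed) assayed with 0.8 μg/μl histone H1 as substrate and 15 μM [γ-33P]ATP. Residual activity versus DMSO controls, triplicate.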

The target in data set [2] is T1, Cyclin-dependent kinase 5/CDK5 activator 1 (Homo sapiens). The experiment in a line: Inhibition of recombinant human CDK5/p25 expressed in bacteria assessed as residual activity at 1 uM using histone H1 as substrate in presence of [gamma-33P]ATP relative to control. The method in brief:
as §1

The target of data set [3] is Dual specificity protein kinase CLK1 (Mus musculus) (UniProt P22518). The experiment in a line: Inhibition of recombinant mouse CLK1 expressed in bacteria assessed as residual activity at 10 uM using GRSRSRSRSRSR as substrate in presence of [gamma-33P]ATP relative to control.
Sequence of Dual specificity protein kinase CLK1 (Mus musculus) (P22518 whole entry, looked up): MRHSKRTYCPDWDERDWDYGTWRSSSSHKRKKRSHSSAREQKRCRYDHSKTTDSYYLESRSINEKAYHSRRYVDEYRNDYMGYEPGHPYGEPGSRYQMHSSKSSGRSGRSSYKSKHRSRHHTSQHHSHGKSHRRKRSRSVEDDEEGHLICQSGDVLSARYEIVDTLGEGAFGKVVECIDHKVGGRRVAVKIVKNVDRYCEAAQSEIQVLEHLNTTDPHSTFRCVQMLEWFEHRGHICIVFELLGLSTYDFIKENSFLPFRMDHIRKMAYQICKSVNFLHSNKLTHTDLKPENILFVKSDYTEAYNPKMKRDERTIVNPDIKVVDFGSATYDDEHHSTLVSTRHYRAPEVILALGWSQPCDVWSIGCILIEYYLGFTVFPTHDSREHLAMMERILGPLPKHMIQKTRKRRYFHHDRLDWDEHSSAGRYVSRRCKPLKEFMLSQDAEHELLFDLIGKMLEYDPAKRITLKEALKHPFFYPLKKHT
For data set [4] the target is unchanged. The experiment in a line: Inhibition of recombinant mouse CLK1 expressed in bacteria assessed as residual activity at 1 uM using GRSRSRSRSRSR as substrate in presence of [gamma-33P]ATP relative to control.
Data set [5] has as its target Dual specificity tyrosine-phosphorylation-regulated kinase 1A (Rattus norvegicus) (UniProt Q63470). Briefly: Inhibition of rat DYRK1A kinase domain (1 to 499 residues) expressed in bacteria assessed as residual activity at 10 uM using KKISGRLSPIMTEQ as substrate in presence of [gamma-33P]ATP relative to control. The method in brief: (§2)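 Buffer: 10 mM MgCl2, 1 mM EGTA, 1 mM DTT, 25 mM Tris-HCl pH 7.5, 50 μg/ml heparin, 0.15 mg/ml BSA.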

Data set [6] has the same target. Briefly: Inhibition of rat DYRK1A kinase domain (1 to 499 residues) expressed in bacteria assessed as residual activity at 1 uM using KKISGRLSPIMTEQ as substrate in presence of [gamma-33P]ATP relative to control. The method in brief: as §2
For data set [7], the species on record is Sus scrofa domesticus. The experiment in a line: Inhibition of porcine brain CK1delta/epsilon assessed as residual activity at 10 uM using RRKHAAIGSpAYSITA as substrate in presence of [gamma-33P]ATP relative to control. Type of data set: tissue-based.
The species entered for data set [8] is Sus scrofa domesticus. Briefly: Inhibition of porcine brain CK1delta/epsilon assessed as residual activity at 1 uM using RRKHAAIGSpAYSITA as substrate in presence of [gamma-33P]ATP relative to control. Type of data set: tissue-based.
Data set [9] concerns the target T2, Glycogen synthase kinase-3 (Sus scrofa) (UniProt B2LUN4+I6LNT8). The experiment in a line: Inhibition of porcine brain GSK-3alpha/beta assessed as residual activity at 10 uM using YRRAAVPPSPSLSRHSSPHQSpEDEEE as substrate in presence of [gamma-33P]ATP relative to control. It is filed as tissue-based. Conditions: Sus scrofa domesticus.
The target of data set [10] is T2, Glycogen synthase kinase-3 (Sus scrofa). Briefly: Inhibition of porcine brain GSK-3alpha/beta assessed as residual activity at 1 uM using YRRAAVPPSPSLSRHSSPHQSpEDEEE as substrate in presence of [gamma-33P]ATP relative to control. It is filed as tissue-based. Conditions: Sus scrofa domesticus. The method in brief:
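Affinity-purified porcine brain GSK-3α/β with 0.01 µg/µl GS-1 peptide (phosphoserine-primed) as substrate and 15 µM [γ-33P]ATP. Buffer was 25 mM Tris-HCl pH 7.5, 10 mM MgCl2, 1 mM EGTA, 1 mM DTT, 50 µg/ml heparin and 0.15 mg/ml BSA. Radioactive incorporation was compared with DMSO-dilution controls, in triplicate.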

Data set [11] has as its target T3, Dual specificity tyrosine-phosphorylation-regulated kinase 1A (Rattus norvegicus, UniProt Q63470). Briefly: Inhibition of rat DYRK1A kinase domain (1 to 499 residues) expressed in bacteria using KKISGRLSPIMTEQ as substrate measured after 30 mins in presence of ATP by ADP-Glo kinase assay. The method in brief: (§3)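 ADP-Glo luminescent kinase assay at 10 μM ATP, 30 min reaction at 30 °C; luminescence read as relative light units to derive IC50.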
A general note: ADP-Glo turns the ADP formed in a reaction into a luminescent signal.

In data set [12] the target is T4, Dual specificity protein kinase CLK1 (Mus musculus, UniProt P22518). The experiment in a line: Inhibition of recombinant mouse CLK1 expressed in bacteria using GRSRSRSRSRSR as substrate in presence of [gamma-33P]ATP.
T4 sequence (P22518 whole entry, the tested form may be a part): as the sequence (P22518 whole entry, looked up) above
Data set [13] deals with T3, Dual specificity tyrosine-phosphorylation-regulated kinase 1A. The experiment in a line: Inhibition of rat DYRK1A kinase domain (1 to 499 residues) expressed in bacteria using KKISGRLSPIMTEQ as substrate in presence of [gamma-33P]ATP. The method in brief:
as §2

Data set [14] in a line: Selectivity index, ratio of IC50 for recombinant mouse CLK1 expressed in bacteria to IC50 for rat DYRK1A kinase domain (1 to 499 residues) expressed in bacteria.
A short description of data set [15]: Antiproliferative activity against hTERT-RPE1 cells assessed as cell viability at 2 uM after 48 hrs by CellTiter96 AQueous assay relative to control. It is filed as cell-based, TERT-RPE1. Conditions: human, read-out: Activity. The gist of the method: (§4)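 Cells grown in McCoy's 5a (HCT116), DMEM (SH-SY5Y, MDA-MB231, U-2 OS) or DMEM:F12 (hTERT-RPE1), each with 10% fetal calf serum, 2 mM L-glutamine, penicillin/streptomycin. Exposed to compound at 2 μM for 48 h; viability read by CellTiter96 AQueous per manufacturer, as % of DMSO-treated cells. Triplicate, mean ± SD; staurosporine as positive control.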

In a further data set the test system is HCT-116. Briefly: Antiproliferative activity against human HCT116 cells assessed as cell viability at 2 uM after 48 hrs by CellTiter96 AQueous assay relative to control. It is filed as functional. Conditions: read-out: Activity. The method in brief: as §4
The test system of another data set is MDA-MB-231. Briefly: Antiproliferative activity against human MDA-MB-231 cells assessed as cell viability at 2 uM after 48 hrs by CellTiter96 AQueous assay relative to control. It is filed as functional. Conditions: read-out: Activity. The gist of the method: as §4
The next data set deals with SH-SY5Y. Briefly: Antiproliferative activity against human SH-SY5Y cells assessed as cell viability at 2 uM after 48 hrs by CellTiter96 AQueous assay relative to control. It is filed as functional. Conditions: read-out: Activity. The gist of the method:
as §4

In a further data set the test system is U2OS. The experiment in a line: Antiproliferative activity against human U2OS cells assessed as cell viability at 2 uM after 48 hrs by CellTiter96 AQueous assay relative to control. It is filed as functional. Conditions: read-out: Activity. The gist of the method: as §4
In data set [16] the target is T4, Dual specificity protein kinase CLK1. Briefly: Inhibition of recombinant mouse CLK1 expressed in bacteria using GRSRSRSRSRSR as substrate measured after 30 mins in presence of ATP by ADP-Glo kinase assay. The method in brief: as §3

Molecules are shown by their SMILES.

T1 sequence (Q00535 whole entry): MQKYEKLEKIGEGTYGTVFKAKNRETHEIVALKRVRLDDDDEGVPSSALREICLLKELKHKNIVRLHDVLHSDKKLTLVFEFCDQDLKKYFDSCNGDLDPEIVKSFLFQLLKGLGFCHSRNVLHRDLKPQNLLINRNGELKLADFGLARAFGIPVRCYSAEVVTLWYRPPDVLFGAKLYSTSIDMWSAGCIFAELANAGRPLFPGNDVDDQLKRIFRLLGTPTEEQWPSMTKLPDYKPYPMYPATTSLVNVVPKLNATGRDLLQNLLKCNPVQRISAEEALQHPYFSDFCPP
T1 sequence (Q15078 99-307 partner limits assumed): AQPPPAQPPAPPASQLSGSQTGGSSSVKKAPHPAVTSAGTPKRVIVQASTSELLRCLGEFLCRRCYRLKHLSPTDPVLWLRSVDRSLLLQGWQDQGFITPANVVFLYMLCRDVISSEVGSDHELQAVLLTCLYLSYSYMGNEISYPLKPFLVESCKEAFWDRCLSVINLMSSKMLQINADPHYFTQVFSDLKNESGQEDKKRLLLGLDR

As a reminder, the IC50 is the concentration needed to halve the response being measured. `Nc1c2ccncc2cc2cnc(NCCN3CCOCC3)nc12`: the Activity in data set [1] turned out to be 10%; in [2] it was 52%; in data set [3], 4%; in data set [4], 27%; in data set [5] it was 1%; in data set [6], 17%. Further, the Activity in the data set filed under Sus scrofa domesticus [7] is 34%; in the data set listed under Sus scrofa domesticus [8] it was 77%; in [9], 24%; in [10], 76%. In data set [11], the IC50 was found to be 0.197 µM.

In the case of `Nc1c2ccncc2cc2cnc(NCCCN3CCOCC3)nc12`, the Activity in [1] amounted to 23%; in [2] it was 67%; in data set [3], 4%; in data set [4], 20%; in data set [5], 6%; in data set [6], 5%. Moreover, the Activity in the data set filed under Sus scrofa domesticus [7] amounted to 24%; in the data set listed under Sus scrofa domesticus [8] it was 53%; in [9], 6%; in [10] it was 41%. In addition, the figures for the IC50 in data set [12] and in data set [13] were 0.29 µM and 0.023 µM, respectively. Further, the Ratio IC50 in [14] is 12.6. Moreover, the viability at 48 h, 2 µM in data set [15] was 0%. The viability at 2 µM came to 0.8% in the data set on HCT-116, 15% in the data set with MDA-MB-231, 3.6% in the data set on SH-SY5Y and 6.4% with U2OS.

As for `CNc1ncc2cc3cnccc3c(N)c2n1`, the Activity amounted to 3% in data set [1]; 33% in [2]; 1% in data set [3]; 9% in data set [4]; 1% in data set [5]; 27% in data set [6]. For the same compound, the Activity in the data set listed under Sus scrofa domesticus [7] was 60%; in the data set filed under Sus scrofa domesticus [8] it was 85%; in data set [9], 40%; in [10], 79%. The 50% inhibitory concentration (IC50) in data set [16] amounted to 0.274 µM.

For `CN1CCN(CCCNc2ncc3cc4cnccc4c(N)c3n2)CC1`, the Activity in [1] turned out to be 15%; in data set [2], 49%; in [3] it was 6%; in data set [4], 8%; in [5] it was 1%; in data set [6], 4%. Further, the Activity is 30% in the data set listed under Sus scrofa domesticus [7], 61% in the data set filed under Sus scrofa domesticus [8], 4% in data set [9] and 35% in data set [10]. For the same compound, the IC50 in data set [12] is 0.117 µM; in data set [13], 0.02 µM. Also, in data set [14], the Ratio IC50 worked out at 5.9. Moreover, the viability at 48 h, 2 µM in [15] came out at 0%. The viability at 2 µM with HCT-116 amounted to 0%; in the data set with MDA-MB-231 it was 3.6%; in the data set on SH-SY5Y, 0.1%; with U2OS it was 0.1%.

Source of the values: ChEMBL document CHEMBL4665625, “New pyrido[3,4-g]quinazoline derivatives as CLK1 and DYRK1A inhibitors: synthesis, biological evaluation and binding mode analysis” (Eur J Med Chem, 2019).
